Assay results as given in PMC9924434 (International journal of pharmaceutics, 2023).

How the values were obtained:
[1] = Solubility of DK-I-60-3 in lipid mixtures; assay type: physicochemical
Method in brief: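 DSC on bulk and melted-then-solidified Softisan 154 and on Softisan 154–lecithin mixtures, blank or with 1.0% or 1.5% test compound. Crystallinity index = mixture enthalpy / untreated Softisan 154 enthalpy × 100. PLM: melted mixture dropped onto heated slide, covered, solidified quickly at room temperature, imaged at 400× with crossed polarizers and ¼λ plate. Triplicates, mean ± SD.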

[2] = ref Mitrović et al., 2021; cited from earlier work

- saturation solubility of DK-I-60-3 in the lipid mixture ([1]; Softisan 154 + lecithin (30%) lipid mixture, by DSC and PLM): 1.0%
- DK-I-60-3 solubilized by the lipid matrix ([1]; mixture of solid (Softisan 154) and liquid (medium chain triglycerides) lipid, preliminary studies): < 0.5%
SMILES: [2H]C([2H])([2H])Oc1ccc(-n2nc3c4ccc(OC([2H])([2H])[2H])cc4[nH]cc-3c2=O)cc1 [DK-I-60-3, 7-methoxy-d3-2-(4-methoxy-d3-phenyl)-2,5-dihydro-3Hpyrazolo[4,3-c]quinolin-3-one]
- solubility in common organic solvents [2]: very slightly or slightly soluble
- solubility in water and oils commonly used for pharmaceutical formulations [2]: practically insoluble
